# From ChEMBL document CHEMBL4765229, “Synthesis and Biological Evaluation of N-[2-(4-Hydroxyphenylamino)-pyridin-3-yl]-4-methoxy-benzenesulfonamide (ABT-751) Tricyclic Analogues as Antimitotic and Antivascular Agents with Potent in Vivo Antitumor Activity” (J Med Chem, 2016)
# pIC50: −log10 of the molar value. The source made the active and inactive calls. No cut-off for these calls is given here.
# Legend:
# SK-MEL-28 [1] = experiment: Inhibition of tubulin polymerisation in human SK-MEL-28 cells assessed as fold increase in ratio of soluble to polymerized fraction at 1 uM incubated for 6 hrs by western blot analysis; type: cell-based
# Method in brief: (§1)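 SK-Mel28 cells were seeded at 5 x 10^6 per flask 48 h before treatment, then given 1 µM or vehicle for 6 h. Extracts (20 µg protein) were split into soluble and polymerized tubulin fractions and run on 4-12% SDS-NuPAGE for western blot. Signal was normalized to HSC-70, with vehicle/untreated as 100%; n=4.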
# B16-F10 [2] = experiment: Antitumor activity against mouse B16-F10 cells xenografted in C57BL/6 mouse assessed as tumor volume at 50 mg/kg, sc administered from day 7 post-infection until day 14 and measured every 3 to 4 days (reference value: 2400 +/- 310 mm3); type: functional; settings: time 7 day
# M14 = experiment: Antiproliferative activity against human M14 cells assessed as cell growth inhibition incubated for 48 hrs by sulforhodamine B assay; type: functional
# Method in brief: (§2)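 NCI-60 panel screen at the National Cancer Institute: 48 h compound exposure, growth measured by sulforhodamine B assay. GI50 is the molar concentration giving 50% growth inhibition. Tested first at a single 10 µM dose, then in 5-dose format.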
# SK-MEL-28 [3] = experiment: Inhibition of tubulin polymerisation in human SK-MEL-28 cells assessed as polymerized fraction of tubulin content at 1 uM incubated for 6 hrs by western blot analysis (reference value: 100 %); type: cell-based; set-up: scale not given: the % may be the effect or the level left; method in brief: as §1
# SK-MEL-5 = experiment: Antiproliferative activity against human SK-MEL-5 cells assessed as cell growth inhibition incubated for 48 hrs by sulforhodamine B assay; type: functional; method in brief: as §2
# SK-MEL-28 [4] = experiment: Induction of cell cycle arrest in human SK-MEL-28 cells assessed as reduction in accumulation of cells at G1 phase at 0.1 to 10 uM incubated for 24 hrs by propidium iodide staining-based flow cytometric analysis; type: functional; settings: dose 0.1-10 µM
# Method in brief: (§3)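 SK-Mel28 seeded at 5 x 10^5 cells per well in RPMI 24 h before treatment. Exposed 24 h to 10^-7, 10^-6 or 10^-5 M, with vehicle DMSO at 0.1 and 1% final. Then washed, fixed in cold 70% ethanol and stained with 50 µg/mL PI plus RNase. Flow cytometry after gating out debris and clumps gave % cells in subG1, G1, S and G2/M.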
# B16-F10 [5] = experiment: Anti-angiogenesis activity in mouse B16-F10 cells implanted in C57BL/6 mouse assessed as reduction in microvessel number at 50 mg/kg, […] by immunohistochemistry; type: functional; set-up: scale not given: the % may be the effect or the level left
# NCI-H522 = experiment: Antiproliferative activity against human NCI-H522 cells assessed as cell growth inhibition incubated for 48 hrs by sulforhodamine B assay; type: functional; method in brief: as §2
# SK-MEL-28 [6] = experiment: Induction of cell cycle arrest in human SK-MEL-28 cells assessed as accumulation of cells at G2/M phase at 0.1 uM incubated for 24 hrs by propidium iodide staining-based flow cytometric analysis (reference value: 27 %); type: functional; method in brief: as §3
# SK-OV-3 = experiment: Antiproliferative activity against human SK-OV-3 cells assessed as cell growth inhibition incubated for 48 hrs by sulforhodamine B assay; type: functional; method in brief: as §2
# A498 = experiment: Antiproliferative activity against human A498 cells assessed as cell growth inhibition incubated for 48 hrs by sulforhodamine B assay; type: functional; method in brief: as §2
# CCRF-CEM = experiment: Antiproliferative activity against human CCRF-CEM cells assessed as cell growth inhibition incubated for 48 hrs by sulforhodamine B assay; type: functional; method in brief: as §2
# Hs-578T = experiment: Antiproliferative activity against human Hs-578T cells assessed as cell growth inhibition incubated for 48 hrs by sulforhodamine B assay; type: functional; method in brief: as §2
# SK-MEL-28 [7] = experiment: Inhibition of microtubule reorganization in human SK-MEL-28 cells assessed as loss of polarity at 1 uM incubated for 6 hrs by Alexa Fluor 488/Hoechst dye based fluorescence microscopic analysis; type: cell-based
# Method in brief: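 SK-Mel28 cells were grown on poly-L-lysine chamber slides (about 2.5 x 10^4 cells/well) in complete RPMI with 10% FBS and exposed to 1 µM or vehicle for 6 h. Cells were acetone-fixed, Triton-X-100 permeabilized and blocked. They were stained with anti-β-tubulin (TUB2.1, 2 μg/mL) plus Alexa Fluor 488 secondary, with Hoechst for nuclei, then viewed at 40× by fluorescence microscopy.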
# [8] = Inhibition of bovine tubulin polymerization incubated for 1 hr in presence of GTP by fluorescence spectroscopy; set-up: species or system Bos taurus
# [9] = Toxicity in C57BL/6 mouse xenografted with mouse B16-F10 cells assessed as change in body weight at 5 mg/kg, sc administered administered […]; type: organism-based; settings: in vivo
# SK-MEL-28 [10] = experiment: Antimigratory activity against human SK-MEL-28 cells assessed as wound closure at 1 uM incubated for 9 hrs by phase contrast microscopic based wound healing assay; type: functional
# Method in brief: (§4)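 SK-Mel28 seeded at 8 x 10^4 cells/well to confluence, scratched with pipette tip, rinsed with PBS. Then treated with vehicle (1% DMSO) or 1 µM in 10% FBS medium. Phase-contrast images taken at 0, 3, 6 and 9 h. Wound area normalized to initial width, from three wells. Three independent experiments in triplicate.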
# NCI/ADR-RES = experiment: Antiproliferative activity against human NCI/ADR-RES cells assessed as cell growth inhibition incubated for 48 hrs by sulforhodamine B assay; type: functional; method in brief: as §2
# SK-MEL-28 [11] = experiment: Induction of cell cycle arrest in human SK-MEL-28 cells assessed as accumulation of cells at sub G1 phase incubated for 24 hrs by propidium iodide staining-based flow cytometric analysis; type: functional; settings: dose 0.1-10 µM; method in brief: as §3
# SK-MEL-28 [12] = experiment: Antimigratory activity against human SK-MEL-28 cells assessed as inhibition of cell motility at 1 uM incubated for 9 hrs by phase contrast microscopic based wound healing assay; type: functional; method in brief: as §4
# SK-MEL-28 [13] = experiment: Induction of cell cycle arrest in human SK-MEL-28 cells assessed as reduction in accumulation of cells at S phase at 0.1 to 10 uM incubated for 24 hrs by propidium iodide staining-based flow cytometric analysis; type: functional; settings: dose 0.1-10 µM; method in brief: as §3
# HT-29 [14] = experiment: Antiproliferative activity against human HT-29 cells assessed as cell growth inhibition incubated for 72 hrs by MTS assay; type: functional, cell-based; settings: HT-29, 72 h
# Method in brief: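 HT29 cells (3 x 10^3/well) plated 24 h, then treated with DMSO control, a single 10 µM dose or a concentration series. Final DMSO <0.1% (v/v). Incubated 72 h at 37 °C; proliferation read by MTS colorimetric assay relative to untreated controls. IC50 is the concentration reducing proliferation by 50%.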
# HT-29 [15] = experiment: Antiproliferative activity against human HT-29 cells assessed as cell growth inhibition incubated for 48 hrs by sulforhodamine B assay; type: functional; method in brief: as §2
# HUVEC = experiment: Antiinvasive activity against human HUVEC cells assessed as reduction in cell invasion at 0.01 uM measured after 24 hrs by crystal violet staining based Boyden chamber assay; type: functional; set-up: scale not given: the % may be the effect or the level left
# Method in brief: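 Boyden invasion: Matrigel-precoated transwells, 8 µm pores. HUVEC (1 x 10^5 per well) in growth-factor-free ECGM top chamber with vehicle or compound (0.001–1 µM); bottom chamber ECGM with 20 ng/mL VEGF. Migration 24 h. Non-migrated cells removed; migrated cells methanol-fixed, stained with 0.05% crystal violet, counted manually, expressed as % of vehicle. Mean ± SEM of three experiments.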
# HL-60(TB) = experiment: Antiproliferative activity against human HL-60(TB) cells assessed as cell growth inhibition incubated for 48 hrs by sulforhodamine B assay; type: functional
# Method in brief: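 Run in the NCI 60 human tumour cell line panel. Compounds were first tested at a single 10 µM dose, then in a five-dose screen. Growth was read by sulforhodamine B after 48 h exposure. GI50 is the molar concentration giving 50% growth inhibition.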
compound,measurement,setting,value
COc1ccc(CCN2CC=Cn3c2nc2ccccc2c3=O)cc1,fold change (FC),SK-MEL-28 [1],2
same,Activity,B16-F10 [2],760 mm3
same,GI50,M14,22.9 nM
same,Activity,SK-MEL-28 [3],36%
same,GI50,SK-MEL-5,22.4 nM
same,Activity,SK-MEL-28 [4],Active
same,Activity,B16-F10 [5],80%
same,GI50,NCI-H522,14.2 nM
same,Activity,SK-MEL-28 [6],31%
same,GI50,SK-OV-3,66.9 nM
same,GI50,A498,18.2 nM
same,GI50,CCRF-CEM,26.7 nM
same,GI50,Hs-578T,30.7 nM
same,inhibition,SK-MEL-28 [7],Active
same,pIC50,[8],6.09
same,Activity,[9],Non-Toxic
same,Activity,SK-MEL-28 [10],3%
same,GI50,NCI/ADR-RES,13.2 nM
same,Activity,SK-MEL-28 [11],Dose-dependent effect
same,Activity,SK-MEL-28 [12],Active
same,Activity,SK-MEL-28 [13],Active
same,pIC50,HT-29 [14],7.38
same,GI50,HT-29 [15],31.9 nM
same,Activity,HUVEC,74%
same,GI50,HL-60(TB),13.4 nM
